Among the data in ChEMBL document CHEMBL1126051, “New thymidine triphosphate analogue inhibitors of human immunodeficiency virus-1 reverse transcriptase” (J Med Chem, 1992) are Ki values, retold here.

By pKi is commonly meant the negative decadic logarithm of the Ki, by convention in mol/L. A lower pKi goes with a large Ki.

Each structure is given as a SMILES string. pKi: −log10 of the molar value.

The experiment concerns the target Human immunodeficiency virus type 1 reverse transcriptase (Human immunodeficiency virus 1, UniProt Q72547). Nature of the experiment: The compound was tested for the inhibition of human immunodeficiency virus-1 reverse transcriptase(HIV-1 RT). The procedure, abridged: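 Ki by kinetics: HIV-1 RT p66 at 60 ng/mL with 0.4 μM poly(rA)-oligo(dT), inhibitor, and [3H]TTP varied over 4-20 μM, in pH 8.0 Tris buffer with 6 mM MgCl2, 8 mM DTT, 80 mM KCl. Incubated 37 °C for 30 min, then EDTA quench. 3H incorporation counted on DE-81 paper; Ki taken from double-reciprocal plots.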
On to `Cc1cn([C@H]2C[C@@H](O)[C@@H](OP(=O)(O)NP(=O)(O)NP(=O)(O)O)O2)c(=O)[nH]c1=O`, for which the pKi was 4.72. The same measure for `Cc1cn([C@H]2CC[C@@H](OP(=O)(O)NP(=O)(O)OP(=O)(O)O)O2)c(=O)[nH]c1=O`: 4.82; for `Cc1cn([C@H]2C[C@@H](N=[N+]=[N-])[C@@H](OP(=O)(O)NP(=O)(O)OP(=O)(O)O)O2)c(=O)[nH]c1=O`: 4.66.
